Holding throughout (assay type): functional
Assay [1] relates to TK-10. Briefly: Antiproliferative activity against human TK10 cells after 48 hrs by SRB assay. The conditions noted are these: TK-10, 48 h; for CC50: read-out: LC50 (the source's name). The method in brief:
(§1)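 Cells kept as monolayers in RPMI with 5% FBS, 2 mM L-glutamine and 50 μg/mL gentamicin (37 °C, 5% CO2), used at passages 3–19. They were plated at 7–10 000 cells/well for 24 h, with a T0 plate TCA-fixed at drug addition. Compounds in DMSO, diluted in medium, at 5 concentrations (0.01–100 μM) for 48 h, duplicate. SRB read at 540 nm; net % growth gave GI50, TGI, LC50.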
(In SRB staining, fixed cells bind dye roughly in proportion to their protein.)

For assay [2], the system named is UACC-62. Briefly: Antiproliferative activity against human UACC62 cells after 48 hrs by SRB assay. The conditions noted are these: UACC-62, 48 h; for CC50: read-out: LC50 (the source's name). The method in brief: as §1
Assay [3] has as its system MCF7. Kind of assay: Antiproliferative activity against human MCF7 cells after 48 hrs by SRB assay. The conditions noted are these: MCF7, 48 h; for CC50: read-out: LC50 (the source's name). The method in brief:
as §1

Assay [4] deals with HeLa. Kind of assay: Antiproliferative activity against human HeLa cells after 48 hrs by SRB assay. The conditions noted are these: for CC50: read-out: LC50 (the source's name).

What is called GI50 is the concentration giving 50% growth inhibition. A higher GI50 goes with less potent growth inhibition. The TGI is the concentration giving total growth inhibition. Regarding `O=C(O)C1=C(Nc2ccccc2)C(=O)c2ccccc2C1=O`, the GI50 came to 74.1 µM in assay [1], 6.66 µM in assay [2], 42.6 µM in assay [3] and 49.2 µM in assay [4]. Further, the CC50 in assay [1] was over 100 µM; in assay [2], 73.1 µM; in assay [3], over 100 µM; in assay [4] it was over 100 µM. Further, the TGI in assay [2] was 30.7 µM; in assay [3], over 100 µM; in assay [4], 97.2 µM.

On to `CC(C)c1ccc(NC2=C(C(=O)O)C(=O)c3ccccc3C2=O)cc1`, for which the GI50 was 8.38 µM in assay [1], 5.19 µM in assay [2], 37.7 µM in assay [3] and 38.3 µM in assay [4]. The TGI in assay [1] was 63.6 µM; in assay [2], 10.8 µM; in assay [3], over 100 µM; in assay [4], 73 µM. For the same compound, the CC50 in assay [1] was over 100 µM; in assay [2], 58.1 µM; in assay [3], over 100 µM; in assay [4] it was over 100 µM.

Consider `O=C(O)C1=C(Nc2ccc(CCO)cc2)C(=O)c2ccccc2C1=O`, for which the GI50 in assay [1] turned out to be 91.1 µM; in assay [2] it was 7.17 µM; in assay [3] it was 54.9 µM; in assay [4], 72.5 µM. The TGI in assay [1] is over 100 µM; in assay [2] it was 35.3 µM; in assay [3], over 100 µM; in assay [4] it was over 100 µM. The CC50 in assay [1] is over 100 µM; in assay [2] it was 72 µM; in assay [3], over 100 µM; in assay [4], over 100 µM.

Turning to `N#Cc1cccc(NC2=C(C(=O)O)C(=O)c3ccccc3C2=O)c1`, the GI50 is 23.7 µM in assay [1], 3.99 µM in assay [2], 15.1 µM in assay [3] and 16 µM in assay [4]. The TGI was found to be 76.2 µM in assay [1], 7.17 µM in assay [2], 53.8 µM in assay [3] and 49.1 µM in assay [4]. The CC50 is over 100 µM in assay [1], 19.3 µM in assay [2], 92.4 µM in assay [3] and 82.3 µM in assay [4].

In the case of `O=C(O)C1=C(Nc2cccc(Cl)c2)C(=O)c2ccccc2C1=O`, the GI50 worked out at 35.9 µM in assay [1], 17 µM in assay [2], 43.2 µM in assay [3] and 37.3 µM in assay [4]. The TGI in assay [1] is over 100 µM; in assay [2], 49.1 µM; in assay [3], over 100 µM; in assay [4], 70.7 µM. In addition, the CC50 in assay [1] is over 100 µM; in assay [2] it was 81.2 µM; in assay [3] it was over 100 µM; in assay [4] it was over 100 µM.

Consider `O=C(O)C1=C(Nc2ccc(Cl)cc2)C(=O)c2ccccc2C1=O`, for which the GI50 in assay [1] was found to be 13 µM; in assay [2], 3.98 µM; in assay [3] it was 17.2 µM; in assay [4], 24.8 µM. Further, the TGI was 79 µM in assay [1], 7.83 µM in assay [2], 55.1 µM in assay [3] and 55.4 µM in assay [4]. Further, the CC50 in assay [1] is over 100 µM; in assay [2] it was 55.1 µM; in assay [3], 93 µM; in assay [4], 86.1 µM.

Turning to `O=C(O)C1=C(Nc2ccccc2Cl)C(=O)c2ccccc2C1=O`, the GI50 in assay [1] was found to be 80.7 µM; in assay [2], 31 µM; in assay [3], 63.5 µM; in assay [4] it was 28 µM. The TGI was over 100 µM in assay [1], 65.8 µM in assay [2], over 100 µM in assay [3] and 60.3 µM in assay [4]. Moreover, the CC50 in assay [1] was over 100 µM; in assay [2] it was over 100 µM; in assay [3], over 100 µM; in assay [4] it was 90.2 µM.

Regarding `O=C(O)C1=C(Nc2ccc(F)cc2)C(=O)c2ccccc2C1=O`, the GI50 in assay [1] came out at 46.6 µM; in assay [2], 7.54 µM; in assay [3] it was 38.1 µM; in assay [4] it was 36.2 µM. Besides, the TGI in assay [1] was over 100 µM; in assay [2], 35 µM; in assay [3] it was 98.9 µM; in assay [4] it was 67.3 µM. Also, the CC50 in assay [1] was over 100 µM; in assay [2] it was 72.1 µM; in assay [3] it was over 100 µM; in assay [4], 98.4 µM.

Regarding `O=C(O)C1=C(Nc2cccc(F)c2)C(=O)c2ccccc2C1=O`, the GI50 in assay [1] stood at 24.7 µM; in assay [2], 5.28 µM; in assay [3] it was 9.08 µM; in assay [4] it was 28 µM. The TGI in assay [1] was over 100 µM; in assay [2], 13.7 µM; in assay [3], 48.4 µM; in assay [4] it was 60.3 µM. The CC50 in assay [1] is over 100 µM; in assay [2], 59.4 µM; in assay [3] it was 91 µM; in assay [4], 92.5 µM.

In the case of `O=C(O)C1=C(Nc2ccccc2F)C(=O)c2ccccc2C1=O`, the GI50 amounted to 36.9 µM in assay [1], 5.67 µM in assay [2], 9.84 µM in assay [3] and 47.5 µM in assay [4]. Moreover, the TGI is over 100 µM in assay [1], 23.3 µM in assay [2], 50.8 µM in assay [3] and 97 µM in assay [4]. The CC50 in assay [1] is over 100 µM; in assay [2] it was 65.4 µM; in assay [3] it was 92.2 µM; in assay [4], over 100 µM.

On to `O=C(O)C1=C(Nc2ccc(Cl)cc2F)C(=O)c2ccccc2C1=O`, for which the GI50 in assay [1] came to 13.4 µM; in assay [2], 4.17 µM; in assay [3], 21.4 µM; in assay [4], 25.2 µM. In addition, the TGI in assay [1] came to 93.3 µM; in assay [2], 7.94 µM; in assay [3], 54.9 µM; in assay [4] it was 55.5 µM. Moreover, the CC50 in assay [1] is over 100 µM; in assay [2] it was 40.4 µM; in assay [3] it was 88.5 µM; in assay [4], 85.9 µM.

As for `COc1cc([C@@H]2c3cc4c(cc3[C@@H](O[C@@H]3O[C@@H]5CO[C@@H](C)O[C@H]5[C@H](O)[C@H]3O)[C@H]3COC(=O)[C@H]23)OCO4)cc(OC)c1O` [ETOPOSIDE], the GI50 in assay [1] was found to be 7.19 µM; in assay [2], 0.89 µM; in assay [3], 0.56 µM; in assay [4] it was 3.56 µM. In addition, the concentration for total growth inhibition (TGI) in assay [1] is 49.7 µM; in assay [2], 52.7 µM; in assay [3], over 100 µM; in assay [4], 40.2 µM. The CC50 in assay [1] was over 100 µM; in assay [2] it was over 100 µM; in assay [3] it was over 100 µM; in assay [4] it was 87.5 µM.

The values above are taken from ChEMBL document CHEMBL2046300, “A laccase-catalysed one-pot synthesis of aminonaphthoquinones and their anticancer activity” (2012).
